Measured values reported in ChEMBL document CHEMBL5108074 (J Med Chem, 2022).

Key:
[1] = Genotoxicity in Salmonella typhimurium by non-GLP bacterial mutagenicity Ames test; assay type: toxicity; details: salmonella enterica subsp. enterica serovar typhimurium
Renin = Renin (Homo sapiens, UniProt P00797); assay: Inhibition of human renin preincubated for 5 mins followed by substrate addition by fluorometer analysis
Cathepsin G = Cathepsin G (Homo sapiens, UniProt P08311); assay: Inhibition of human Cathepsin G preincubated for 5 mins followed by substrate addition by fluorometer analysis
Sequence of Cathepsin G (P08311 whole entry): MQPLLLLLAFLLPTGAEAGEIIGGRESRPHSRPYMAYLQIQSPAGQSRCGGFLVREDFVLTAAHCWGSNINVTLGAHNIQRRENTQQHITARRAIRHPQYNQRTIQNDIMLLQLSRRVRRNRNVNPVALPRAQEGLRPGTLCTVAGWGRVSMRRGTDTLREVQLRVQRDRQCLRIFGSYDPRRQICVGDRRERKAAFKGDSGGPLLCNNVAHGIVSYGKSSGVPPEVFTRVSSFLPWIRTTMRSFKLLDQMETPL
In short: (§1)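 Each protease (commercial, typically purified from human plasma) was preincubated with inhibitor for 5 min, then a fluorogenic substrate specific to that enzyme was added. Cleavage was followed kinetically by fluorometry. IC50 came from a four-parameter logistic fit to the normalized rate of fluorescence increase.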

Beta-secretase 1 = Beta-secretase 1 (Homo sapiens, UniProt P56817); assay: Inhibition of human beta-secretase 1 preincubated for 5 mins followed by substrate addition by fluorometer analysis
Sequence of Beta-secretase 1 (P56817 whole entry): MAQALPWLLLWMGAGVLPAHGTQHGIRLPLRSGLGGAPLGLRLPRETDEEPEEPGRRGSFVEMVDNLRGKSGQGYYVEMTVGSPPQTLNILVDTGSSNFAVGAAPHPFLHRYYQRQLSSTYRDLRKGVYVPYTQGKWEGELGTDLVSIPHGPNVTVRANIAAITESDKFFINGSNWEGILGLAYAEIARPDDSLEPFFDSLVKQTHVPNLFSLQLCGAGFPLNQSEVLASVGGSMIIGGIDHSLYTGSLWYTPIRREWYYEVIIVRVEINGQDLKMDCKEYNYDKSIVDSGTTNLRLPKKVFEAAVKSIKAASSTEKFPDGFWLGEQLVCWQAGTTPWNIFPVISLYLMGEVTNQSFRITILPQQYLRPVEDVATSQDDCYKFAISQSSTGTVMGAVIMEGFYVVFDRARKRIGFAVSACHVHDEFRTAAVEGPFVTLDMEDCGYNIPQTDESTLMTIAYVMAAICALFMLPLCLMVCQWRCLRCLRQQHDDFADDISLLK

Cathepsin D = Cathepsin D (Homo sapiens, UniProt P07339); assay: Inhibition of human Cathepsin D preincubated for 5 mins followed by substrate addition by fluorometer analysis
Sequence of Cathepsin D (P07339 65-162 limits assumed): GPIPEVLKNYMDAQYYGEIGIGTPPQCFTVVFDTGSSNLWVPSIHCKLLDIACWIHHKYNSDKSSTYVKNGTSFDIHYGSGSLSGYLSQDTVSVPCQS
Sequence of Cathepsin D (P07339 169-412 limits assumed): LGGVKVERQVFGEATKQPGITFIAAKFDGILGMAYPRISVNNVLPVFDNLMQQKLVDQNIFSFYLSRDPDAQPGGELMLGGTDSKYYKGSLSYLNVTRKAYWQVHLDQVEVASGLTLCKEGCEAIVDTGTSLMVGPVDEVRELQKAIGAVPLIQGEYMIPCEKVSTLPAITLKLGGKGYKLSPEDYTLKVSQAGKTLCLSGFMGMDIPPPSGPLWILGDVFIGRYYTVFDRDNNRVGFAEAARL

[2] = Clearance in Sprague-Dawley rat assessed as liver blood flow at 1 mg/kg, iv measured upto 24 hrs by LC-MS analysis; assay type: ADME, organism-based; details: in vivo
In short: (§2)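 Male Sprague-Dawley rats, two per route, single dose. IV: 1 mg/kg given as 1 mL/kg of a nominal 1 mg/mL formulation in vehicle. PO: 10 mg/kg given as 5 mL/kg of a 2 mg/mL formulation. PK parameters from noncompartmental analysis. Clearance expressed relative to rat liver blood flow of 80 mL/min/kg.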

Cytochrome P450 1A2 = biological target: T1, Cytochrome P450 1A2 (Homo sapiens, UniProt P05177); assay: Inhibition of CYP1A2 in human liver microsomes assessed as reduction in acetaminophen metabolite formation incubated for 30 mins in presence of NADPH by LC-MS/MS analysis; assay type: ADME, Microsome
T1 sequence (P05177 whole entry): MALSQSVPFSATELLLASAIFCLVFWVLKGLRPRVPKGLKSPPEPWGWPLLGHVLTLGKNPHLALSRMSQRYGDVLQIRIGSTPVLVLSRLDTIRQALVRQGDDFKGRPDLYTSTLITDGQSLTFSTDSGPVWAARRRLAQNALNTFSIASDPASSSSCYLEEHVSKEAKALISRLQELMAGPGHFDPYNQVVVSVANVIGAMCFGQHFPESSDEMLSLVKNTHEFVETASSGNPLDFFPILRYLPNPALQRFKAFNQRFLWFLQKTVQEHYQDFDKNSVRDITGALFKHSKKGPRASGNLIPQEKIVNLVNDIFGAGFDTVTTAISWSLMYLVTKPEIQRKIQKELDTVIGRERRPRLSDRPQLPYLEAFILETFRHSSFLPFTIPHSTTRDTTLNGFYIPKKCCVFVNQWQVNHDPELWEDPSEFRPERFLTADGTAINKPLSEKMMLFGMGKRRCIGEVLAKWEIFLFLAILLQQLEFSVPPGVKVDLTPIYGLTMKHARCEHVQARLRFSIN

[3] = Oral bioavailability in Sprague-Dawley rat at 10 mg/kg measured upto 24 hrs by LC-MS analysis; assay type: ADME, organism-based; details: in vivo; in short: as §2
[4] = Volume of distribution at steady state in Beagle dog at 1 mg/kg, po and 1 mg/kg, iv measured upto 24 hrs by LC-MS analysis; assay type: ADME, organism-based, Canis lupus familiaris; details: in vivo
Prothrombin = Prothrombin (Homo sapiens, UniProt P00734); assay: Inhibition of human thrombin preincubated for 5 mins followed by substrate addition by fluorometer analysis; in short: as §1
Coagulation factor XI = Coagulation factor XI (Homo sapiens, UniProt P03951); assay: Inhibition of human factor 11a preincubated for 5 mins followed by substrate addition by fluorometer analysis
Sequence of Coagulation factor XI (P03951 19-387 limits assumed): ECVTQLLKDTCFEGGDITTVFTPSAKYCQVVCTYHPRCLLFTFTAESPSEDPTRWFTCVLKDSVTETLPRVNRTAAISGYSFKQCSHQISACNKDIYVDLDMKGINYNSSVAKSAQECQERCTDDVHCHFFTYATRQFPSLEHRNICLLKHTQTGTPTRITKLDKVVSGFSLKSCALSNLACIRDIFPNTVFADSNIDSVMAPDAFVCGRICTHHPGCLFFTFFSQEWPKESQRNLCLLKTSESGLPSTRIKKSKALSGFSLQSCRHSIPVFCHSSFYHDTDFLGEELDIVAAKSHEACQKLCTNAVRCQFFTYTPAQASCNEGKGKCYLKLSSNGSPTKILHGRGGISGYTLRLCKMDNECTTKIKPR
Sequence of Coagulation factor XI (P03951 388-625 limits assumed): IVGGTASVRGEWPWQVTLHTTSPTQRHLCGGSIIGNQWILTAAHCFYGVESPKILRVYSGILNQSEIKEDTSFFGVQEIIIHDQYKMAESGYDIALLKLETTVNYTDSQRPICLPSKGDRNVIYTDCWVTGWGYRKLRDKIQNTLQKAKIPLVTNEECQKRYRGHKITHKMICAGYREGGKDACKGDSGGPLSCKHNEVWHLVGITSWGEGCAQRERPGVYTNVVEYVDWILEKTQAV
In short: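 Enzyme from the selectivity panel of serine proteases, typically purified from human plasma. The inhibitor was preincubated with the enzyme for 5 min before a protease-specific fluorogenic substrate was added. Substrate cleavage was followed kinetically. IC50 came from a four-parameter logistic fit to the normalized rate of fluorescence increase.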

[5] = Clearance in Beagle dog assessed as liver blood flow at 1 mg/kg, iv measured upto 24 hrs by LC-MS analysis; assay type: ADME, organism-based, Canis lupus familiaris; details: in vivo
[6] = Thermodynamic solubility of the compound in FaSSGF at 1 mg/ml at pH 1.6 measured after 4 hrs; assay type: physicochemical; details: buffer, pH 1.6, 4 h
In short: (§3)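 Compound (nominal 1 or 100 mg/mL as free base) added to biorelevant medium preheated to 37 °C: FaSSGF at pH 1.6 or FaSSIF at pH 6.5. Vortexed, then shaken 4 h at 37 °C (~500 rpm). Centrifuged at 15000g for 10 min at 37 °C. Supernatant diluted and quantified against calibration standards. Crystalline material used where stated.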

Cytochrome P450 2C8 = Cytochrome P450 2C8 (Homo sapiens, UniProt P10632); assay: Inhibition of CYP2C8 in human liver microsomes assessed as reduction in 6 alpha-hydroxypaclitaxel metabolite formation incubated for 30 mins in presence of NADPH by LC-MS/MS analysis; assay type: ADME, Microsome
Sequence of Cytochrome P450 2C8 (P10632 whole entry): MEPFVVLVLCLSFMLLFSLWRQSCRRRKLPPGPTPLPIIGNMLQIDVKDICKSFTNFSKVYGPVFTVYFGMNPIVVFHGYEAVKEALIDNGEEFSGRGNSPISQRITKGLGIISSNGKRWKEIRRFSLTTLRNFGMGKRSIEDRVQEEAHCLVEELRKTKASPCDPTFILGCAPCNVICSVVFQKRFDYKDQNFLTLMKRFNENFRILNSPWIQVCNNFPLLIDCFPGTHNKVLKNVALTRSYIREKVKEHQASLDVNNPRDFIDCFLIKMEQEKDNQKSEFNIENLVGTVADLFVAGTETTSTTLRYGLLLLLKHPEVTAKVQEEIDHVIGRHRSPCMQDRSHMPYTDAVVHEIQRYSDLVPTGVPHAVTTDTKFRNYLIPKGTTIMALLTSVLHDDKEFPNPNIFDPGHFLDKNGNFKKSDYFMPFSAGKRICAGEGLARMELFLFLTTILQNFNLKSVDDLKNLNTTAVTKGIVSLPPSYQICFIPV

Plasminogen = Plasminogen (Homo sapiens, UniProt P00747); assay: Inhibition of human plasmin preincubated for 5 mins followed by substrate addition by fluorometer analysis; in short: as §1
Kallikrein-1 = Kallikrein-1 (Homo sapiens, UniProt P06870); assay: Inhibition of human KLK1 preincubated for 5 mins followed by substrate addition by fluorometer analysis
Sequence of Kallikrein-1 (P06870 whole entry): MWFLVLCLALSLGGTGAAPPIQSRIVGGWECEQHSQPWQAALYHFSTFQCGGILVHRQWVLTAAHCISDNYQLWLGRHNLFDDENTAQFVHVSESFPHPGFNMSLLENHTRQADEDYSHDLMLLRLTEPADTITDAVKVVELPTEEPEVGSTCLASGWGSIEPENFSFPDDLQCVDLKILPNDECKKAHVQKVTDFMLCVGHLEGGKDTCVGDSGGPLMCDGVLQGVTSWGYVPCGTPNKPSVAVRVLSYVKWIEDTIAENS

[7] = biological target: Tissue-type plasminogen activator (Homo sapiens, UniProt P00750); assay: Inhibition of human tissue plasminogen activator preincubated for 5 mins followed by substrate addition by fluorometer analysis; in short: as §1
Sequence of Tissue-type plasminogen activator (P00750 whole entry): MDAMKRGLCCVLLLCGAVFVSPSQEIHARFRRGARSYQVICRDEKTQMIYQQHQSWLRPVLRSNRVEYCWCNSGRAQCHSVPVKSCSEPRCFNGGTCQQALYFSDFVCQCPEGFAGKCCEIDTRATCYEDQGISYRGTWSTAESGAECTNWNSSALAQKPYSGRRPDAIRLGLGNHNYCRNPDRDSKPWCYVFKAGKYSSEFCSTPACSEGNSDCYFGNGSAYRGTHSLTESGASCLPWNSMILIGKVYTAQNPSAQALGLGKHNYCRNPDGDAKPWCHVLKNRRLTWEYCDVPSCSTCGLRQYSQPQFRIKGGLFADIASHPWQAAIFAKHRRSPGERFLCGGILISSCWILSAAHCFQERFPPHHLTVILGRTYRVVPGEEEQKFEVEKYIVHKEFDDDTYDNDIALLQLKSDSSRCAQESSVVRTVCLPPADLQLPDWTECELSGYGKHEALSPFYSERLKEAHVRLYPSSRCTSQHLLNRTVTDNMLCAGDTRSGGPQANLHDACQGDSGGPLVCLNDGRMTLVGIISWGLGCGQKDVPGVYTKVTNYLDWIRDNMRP

Cytochrome P450 3A4 = Cytochrome P450 3A4 (Homo sapiens, UniProt P08684); assay: Inhibition of CYP3A4 in human liver microsomes assessed as reduction in 6beta-hydroxytestosterone metabolite formation using testosterone as substrate incubated for 30 mins in presence of NADPH by LC-MS/MS analysis; assay type: ADME, Microsome
Sequence of Cytochrome P450 3A4 (P08684 whole entry): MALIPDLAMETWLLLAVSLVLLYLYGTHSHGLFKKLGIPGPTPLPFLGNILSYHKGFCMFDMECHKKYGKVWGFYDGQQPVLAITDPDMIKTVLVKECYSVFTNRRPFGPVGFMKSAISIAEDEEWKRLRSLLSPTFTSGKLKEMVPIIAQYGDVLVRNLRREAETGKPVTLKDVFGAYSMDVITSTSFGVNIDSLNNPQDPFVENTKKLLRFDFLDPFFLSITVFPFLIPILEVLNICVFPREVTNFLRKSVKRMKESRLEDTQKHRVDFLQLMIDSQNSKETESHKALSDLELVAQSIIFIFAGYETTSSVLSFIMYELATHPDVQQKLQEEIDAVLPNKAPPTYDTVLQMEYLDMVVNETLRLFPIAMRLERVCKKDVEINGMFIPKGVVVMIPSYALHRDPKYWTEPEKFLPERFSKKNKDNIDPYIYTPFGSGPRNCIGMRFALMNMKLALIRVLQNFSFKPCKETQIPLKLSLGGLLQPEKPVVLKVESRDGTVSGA

Cytochrome P450 2C9 = Cytochrome P450 2C9 (Homo sapiens, UniProt P11712); assay: Inhibition of CYP2C9 in human liver microsomes assessed as reduction in 4 hydroxy-diclofenac metabolite formation incubated for 30 mins in presence of NADPH by LC-MS/MS analysis; assay type: ADME, Microsome
[8] = Thermodynamic solubility of the compound in FaSSGF at 100 mg/ml at pH 1.6 measured after 4 hrs; details: pH 1.6, 4 h
[9] = Clearance in Sprague-Dawley rat blood at 1 mg/kg, iv measured upto 24 hrs by LC-MS analysis; assay type: ADME, organism-based; details: whole blood; in short: as §2
Cytochrome P450 2C19 = Cytochrome P450 2C19 (Homo sapiens, UniProt P33261); assay: Inhibition of CYP2C19 in human liver microsomes assessed as reduction in 4-hydroxymephenytoin metabolite formation incubated for 30 mins in presence of NADPH by LC-MS/MS analysis; assay type: ADME, Microsome
[10] = Thermodynamic solubility of the compound in FaSSIF at 1 mg/ml at pH 6.5 using crystalline form of sample measured after 4 hrs; assay type: physicochemical; details: simulated gi fluid, pH 6.5, 4 h; in short: as §3
[11] = Clearance in Beagle dog blood at 1 mg/kg, iv measured upto 24 hrs by LC-MS analysis; assay type: ADME, organism-based, Canis lupus familiaris; details: whole blood
[12] = Half life in Beagle dog at 1 mg/kg, po and 1 mg/kg, iv measured upto 24 hrs by LC-MS analysis; assay type: ADME, organism-based, Canis lupus familiaris; details: in vivo
Coagulation factor XII = Coagulation factor XII (Homo sapiens, UniProt P00748); assay: Inhibition of human factor 12a preincubated for 5 mins followed by substrate addition by fluorometer analysis; in short: as §1
Sequence of Coagulation factor XII (P00748 20-372 limits assumed): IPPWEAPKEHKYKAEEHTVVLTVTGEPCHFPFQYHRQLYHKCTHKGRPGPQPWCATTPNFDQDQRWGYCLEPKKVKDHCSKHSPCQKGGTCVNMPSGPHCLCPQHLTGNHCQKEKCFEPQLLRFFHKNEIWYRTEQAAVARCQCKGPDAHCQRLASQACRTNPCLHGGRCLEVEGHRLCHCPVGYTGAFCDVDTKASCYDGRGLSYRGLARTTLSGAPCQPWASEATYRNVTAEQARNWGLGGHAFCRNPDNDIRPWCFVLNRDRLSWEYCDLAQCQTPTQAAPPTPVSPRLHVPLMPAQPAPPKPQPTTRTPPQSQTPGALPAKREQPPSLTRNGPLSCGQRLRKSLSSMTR
Sequence of Coagulation factor XII (P00748 373-615 limits assumed): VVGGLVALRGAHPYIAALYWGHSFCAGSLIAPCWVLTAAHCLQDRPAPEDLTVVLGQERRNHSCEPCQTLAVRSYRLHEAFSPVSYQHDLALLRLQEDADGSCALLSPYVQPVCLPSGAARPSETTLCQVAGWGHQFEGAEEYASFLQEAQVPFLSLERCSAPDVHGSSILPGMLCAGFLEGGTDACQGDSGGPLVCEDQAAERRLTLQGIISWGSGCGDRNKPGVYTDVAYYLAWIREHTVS

Sequence of Renin (P00797 whole entry): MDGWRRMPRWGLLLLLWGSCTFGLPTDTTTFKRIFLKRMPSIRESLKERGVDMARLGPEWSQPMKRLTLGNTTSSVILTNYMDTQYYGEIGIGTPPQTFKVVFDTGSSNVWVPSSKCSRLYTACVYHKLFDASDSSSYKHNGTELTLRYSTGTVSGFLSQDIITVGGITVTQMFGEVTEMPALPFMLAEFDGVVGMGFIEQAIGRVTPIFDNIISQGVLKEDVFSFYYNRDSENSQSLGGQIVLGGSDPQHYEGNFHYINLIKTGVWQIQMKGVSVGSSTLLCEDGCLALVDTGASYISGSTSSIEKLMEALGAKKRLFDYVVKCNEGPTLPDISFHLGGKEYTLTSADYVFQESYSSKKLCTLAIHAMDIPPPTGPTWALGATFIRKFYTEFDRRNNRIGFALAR

SMILES: COCc1nn(Cc2ccc(Cn3ccccc3=O)cc2)cc1C(=O)NCc1nccc(OC)c1F [SEBETRALSTAT]
- Activity [1]: Non-Toxic
- IC50 (Renin): > 10 µM
- IC50 (Cathepsin G): > 10 µM
- IC50 (Beta-secretase 1): > 10 µM
- IC50 (Cathepsin D): > 10 µM
- LBF [2]: 26%
- IC50 (Cytochrome P450 1A2): > 25 µM
- F [3]: 82%
- Vdss [4]: 0.65 L/kg
- IC50 (Prothrombin): > 40 µM
- IC50 (Coagulation factor XI): > 40 µM
- LBF [5]: 33%
- Therm_solubility [6]: > 1000 µg/mL
- IC50 (Cytochrome P450 2C8): > 25 µM
- IC50 (Plasminogen): > 40 µM
- IC50 (Kallikrein-1): > 40 µM
- IC50 [7]: > 10 µM
- IC50 (Cytochrome P450 3A4): > 25 µM
- IC50 (Cytochrome P450 2C9): > 25 µM
- Therm_solubility [8]: 11000 µg/mL
- clearance [9]: 20.9 mL/min/kg
- IC50 (Cytochrome P450 2C19): > 25 µM
- Therm_solubility [10]: 110 µg/mL
- clearance [11]: 10.9 mL/min/kg
- t1/2 [12]: 1 h
- IC50 (Coagulation factor XII): > 40 µM
